The source of these data is ChEMBL document CHEMBL1142145, “Posaconazole prophylaxis in experimental systemic zygomycosis” (2007).

By MIC is commonly meant the smallest concentration in the dilution series that meets the test's criterion for growth inhibition.

Converted amounts (≈) assume the structure as drawn. The source made the active and inactive calls.

The test system of test [1] is Rhizopus arrhizus. Put plainly: Antimicrobial activity against Rhizopus oryzae 4570. In kind it is functional. Put shortly: (§1)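 CLSI M38-A broth microdilution. Isolates were grown on Sabouraud dextrose agar for 5 days at 35°C, and conidia were harvested in 0.85% saline. The final inoculum was about 10^4 CFU/ml, set by hemocytometer. Drug range 0.015–8.0 µg/ml; plates incubated at 35°C for 21–26 h. MIC was the lowest concentration with no discernible growth. Each strain was tested in quintuplicate.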

Test [2] deals with Rhizopus arrhizus. Put plainly: Antimicrobial activity against Rhizopus oryzae 4745. The class given is functional. Put shortly: as §1
The test system of test [3] is Lichtheimia corymbifera. Put plainly: Antimicrobial activity against Absidia corymbifera 4535. In kind it is functional. In a few lines: as §1
The test system of test [4] is Mus musculus. Put plainly: Increase in survival of Rhizopus oryzae 4570 infected neutropenic CD1 mouse at 1 mg/kg/day, ip. The class given is functional, organism-based. Put shortly:
(§2)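 Male CD1 mice (25 g) made neutropenic with cyclophosphamide 200 mg/kg i.p. on […], +1 and +4 relative to infection. […] Inocula per mouse: R. oryzae 4570, 5 x 10^6; A. corymbifera, 5 x 10^5; R. oryzae 4745, 2 x 10^6 or 1 x 10^5. Deaths were recorded daily to day 10, with 13–18 mice/group and log-rank comparison.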

In test [5] the test system is Lichtheimia corymbifera. Put plainly: Percentage of infected lung in neutropenic CD1 mouse infected with Absidia corymbifera 4535 at 1 mg/kg/day, ip. The class given is functional. The conditions noted are these: route intraperitoneal. Put shortly:
(§3)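 They were infected i.v. with R. oryzae 4570 (5 x 10^6 spores) or A. corymbifera (5 x 10^5 spores). On day 3 brain, lungs, spleen and kidneys were homogenized in 2 ml saline and plated whole on SDA (detection limit 1 CFU/organ). Value is % culture-positive organs; 8 mice/group.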

Test [6] relates to Lichtheimia corymbifera. Put plainly: Percentage of infected spleen in neutropenic CD1 mouse infected with Absidia corymbifera 4535 at 1 mg/kg/day, ip. The class given is functional. The conditions noted are these: route intraperitoneal. In a few lines:
as §3

Test [7] relates to Lichtheimia corymbifera. Briefly: Percentage of infected kidney in neutropenic CD1 mouse infected with Absidia corymbifera 4535 at 1 mg/kg/day, ip. In kind it is functional. The conditions noted are these: route intraperitoneal. Put shortly: as §3
Test [8] has as its system Mus musculus. Briefly: Increase in survival of Absidia corymbifera 4535 infected neutropenic CD1 mouse at 1 mg/kg/day, ip. In kind it is functional, organism-based. Put shortly:
as §2

Test [9] relates to Mus musculus. Put plainly: Increase in survival of neutropenic CD1 mouse infected with 2 mega Rhizopus oryzae 4745 at 1 mg/kg/day, ip. The class given is functional, organism-based. In a few lines:
as §2

For test [10], the system named is Mus musculus. Put plainly: Increase in survival of neutropenic CD1 mouse infected with 0.1 mega Rhizopus oryzae 4745 at 1 mg/kg/day, ip. The class given is functional, organism-based. Put shortly:
as §2

The test system of test [11] is Rhizopus arrhizus. Briefly: Reduction of number of infection foci in Rhizopus oryzae 4570 infected neutropenic CD1 mouse kidney at 1 mg/kg/day, ip. The class given is functional, organism-based. In a few lines: (§4)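 On day 3 brains and kidneys were formalin-fixed and stained with Grocott-Gomori methenamine silver. At least two blinded observers counted hyphal foci and measured their size over 20 consecutive fields (15.7 mm2/section). Data are means ± SEM, 5 mice/group, ANOVA with Bonferroni.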

The test system of test [12] is Lichtheimia corymbifera. Put plainly: Reduction of number of infection foci in Absidia corymbifera 4535 infected neutropenic CD1 mouse kidney at 1 mg/kg/day, ip. The class given is functional, organism-based. Put shortly:
as §4

The test system of test [13] is Rhizopus arrhizus. Briefly: Reduction of infection foci size in Rhizopus oryzae 4570 infected neutropenic CD1 mouse kidney at 1 mg/kg/day, ip. In kind it is functional, organism-based. In a few lines:
as §4

Test [14] concerns Lichtheimia corymbifera. Put plainly: Reduction of infection foci size in Absidia corymbifera 4535 infected neutropenic CD1 mouse kidney at 1 mg/kg/day, ip. The class given is functional, organism-based. In a few lines: as §4
For test [15], the system named is Lichtheimia corymbifera. Put plainly: Percentage of infected brain in neutropenic CD1 mouse infected with Absidia corymbifera 4535 at 30 mg/kg/day, po. In kind it is functional. Put shortly: (§5)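 Neutropenic CD1 mice received three daily oral prophylactic doses, the last 2 h before i.v. challenge: R. oryzae 4570 at 5 x 10^6 or A. corymbifera at 5 x 10^5 spores/mouse. On day 3 mice were killed. Brain, lungs, spleen and kidneys were homogenized in 2 ml saline and plated whole on SDA; detection limit 1 CFU/organ. Read-out was percent culture-positive organs, eight mice per group.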

Test [16] concerns Rhizopus arrhizus. Put plainly: Percentage of infected lung in neutropenic CD1 mouse infected with Rhizopus oryzae 4570 at 30 mg/kg/day, po. The class given is functional. In a few lines: as §5
Test [17] deals with Lichtheimia corymbifera. Briefly: Percentage of infected lung in neutropenic CD1 mouse infected with Absidia corymbifera 4535 at 30 mg/kg/day, po. In kind it is functional. In a few lines:
as §5

The subject of test [18] is Rhizopus arrhizus. Briefly: Percentage of infected spleen in neutropenic CD1 mouse infected with Rhizopus oryzae 4570 at 30 mg/kg/day, po. In kind it is functional. In a few lines:
as §5

Test [19] relates to Lichtheimia corymbifera. Briefly: Percentage of infected spleen in neutropenic CD1 mouse infected with Absidia corymbifera 4535 at 30 mg/kg/day, po. In kind it is functional. In a few lines: as §5
Test [20] relates to Rhizopus arrhizus. Put plainly: Percentage of infected kidney in neutropenic CD1 mouse infected with Rhizopus oryzae 4570 at 30 mg/kg/day, po. In kind it is functional. Put shortly: as §5
Test [21] has as its system Lichtheimia corymbifera. Briefly: Percentage of infected kidney in neutropenic CD1 mouse infected with Absidia corymbifera 4535 at 30 mg/kg/day, po. The class given is functional. In a few lines:
as §5

Test [22] has as its system Mus musculus. Put plainly: Increase in survival of Rhizopus oryzae 4570 infected neutropenic CD1 mouse at 20 mg/kg/day, po. In kind it is functional, organism-based. In a few lines: (§6)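 Male CD1 mice (25 g) were made neutropenic with i.p. cyclophosphamide, 200 mg/kg, on days […] and +4 postinfection. Oral gavage dosing (200 µl) was given daily for 3 days, the last dose 2 h before i.v. challenge; controls received PEG 200. Challenge per mouse: R. oryzae 4570, 5 x 10^6 spores; A. corymbifera, 5 x 10^5; R. oryzae 4745, 1 x 10^5. Deaths were recorded daily to day 10, moribund mice counted dead next day. 13–18 mice per group; log rank test.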

Test [23] concerns Mus musculus. Briefly: Increase in survival of Rhizopus oryzae 4570 infected neutropenic CD1 mouse at 80 mg/kg/day, po. The class given is functional, organism-based. In a few lines: as §6
For test [24], the system named is Mus musculus. Put plainly: Increase in survival of Absidia corymbifera 4535 infected neutropenic CD1 mouse at 20 mg/kg/day, po. The class given is functional, organism-based. In a few lines: as §6
In test [25] the test system is Mus musculus. Put plainly: Increase in survival of Absidia corymbifera 4535 infected neutropenic CD1 mouse at 80 mg/kg/day, po. In kind it is functional, organism-based. In a few lines:
as §6

The test system of test [26] is Mus musculus. Put plainly: Increase in survival of neutropenic CD1 mouse infected with 0.1 mega Rhizopus oryzae 4745 at 50 mg/kg/day, po. The class given is functional, organism-based. In a few lines: as §6
Test [27] concerns Rhizopus arrhizus. Briefly: Reduction of number of infection foci in Rhizopus oryzae 4570 infected neutropenic CD1 mouse kidney at 30 mg/kg/day, po. The class given is functional, organism-based. In a few lines:
(§7)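 Neutropenic CD1 mice were given oral prophylaxis for 3 days, then i.v. challenge with R. oryzae 4570 (5 x 10^6 spores) or A. corymbifera (5 x 10^5). On day 3, brain and kidney were formalin-fixed, paraffin-embedded and stained with Grocott-Gomori methenamine silver. Number and size of hyphal foci were scored blind by at least two observers in 20 consecutive fields (15.7 mm2 per section). Values are mean ± SEM from 5 mice per group; ANOVA with Bonferroni correction.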

Test [28] relates to Rhizopus arrhizus. Put plainly: Reduction of number of infection foci in Rhizopus oryzae 4570 infected neutropenic CD1 mouse brain at 30 mg/kg/day, po. In kind it is functional, organism-based. In a few lines: as §7
For test [29], the system named is Lichtheimia corymbifera. Briefly: Reduction of number of infection foci in Absidia corymbifera 4535 infected neutropenic CD1 mouse kidney at 30 mg/kg/day, po. In kind it is functional, organism-based. Put shortly:
as §7

Test [30] relates to Lichtheimia corymbifera. Briefly: Reduction of number of infection foci in Absidia corymbifera 4535 infected neutropenic CD1 mouse brain at 30 mg/kg/day, po. The class given is functional, organism-based. In a few lines: as §7
In test [31] the test system is Rhizopus arrhizus. Briefly: Reduction of infection foci size in Rhizopus oryzae 4570 infected neutropenic CD1 mouse kidney at 30 mg/kg/day, po. The class given is functional, organism-based. Put shortly: as §7
Test [32] concerns Rhizopus arrhizus. Put plainly: Reduction of infection foci size in Rhizopus oryzae 4570 infected neutropenic CD1 mouse brain at 30 mg/kg/day, po. In kind it is functional, organism-based. Put shortly:
as §7

Test [33] has as its system Lichtheimia corymbifera. Put plainly: Reduction of infection foci size in Absidia corymbifera 4535 infected neutropenic CD1 mouse kidney at 30 mg/kg/day, po. In kind it is functional, organism-based. Put shortly:
as §7

For test [34], the system named is Lichtheimia corymbifera. Put plainly: Reduction of infection foci size in Absidia corymbifera 4535 infected neutropenic CD1 mouse brain at 30 mg/kg/day, po. In kind it is functional, organism-based. Put shortly: as §7
Test [35] relates to Rhizopus arrhizus. Put plainly: Percentage of infected brain in neutropenic CD1 mouse infected with Rhizopus oryzae 4570 at 30 mg/kg/day, po. In kind it is functional. In a few lines:
as §5

For `C[C@@H]1[C@H](O)[C@@H](C)/C=C/C=C/C=C/C=C/C=C/C=C/C=C/[C@H](O[C@@H]2O[C@H](C)[C@@H](O)[C@H](N)[C@@H]2O)C[C@@H]2O[C@](O)(C[C@@H](O)C[C@@H](O)[C@H](O)CC[C@@H](O)C[C@@H](O)CC(=O)O[C@H]1C)C[C@H](O)[C@H]2C(=O)O` [AMPHOTERICIN B], the MIC was 2 µg/mL (≈ 2.16 µM) against Rhizopus arrhizus [1], 0.5 µg/mL (≈ 0.541 µM) with Rhizopus arrhizus [2] and 1 µg/mL (≈ 1.08 µM) in the test with Lichtheimia corymbifera [3]. In addition, the outcome in the test with Mus musculus [4], in the test on Mus musculus [8], with Mus musculus [9], in the test on Mus musculus [10], in the test on Rhizopus arrhizus [11] and in the test on Lichtheimia corymbifera [12] was Active. The outcome in the test on Rhizopus arrhizus [13] and in the test on Lichtheimia corymbifera [14] was Active. The values for the Activity in the test on Lichtheimia corymbifera [5], with Lichtheimia corymbifera [6] and with Lichtheimia corymbifera [7] were 25%, 100% and 62.5%, respectively.
Turning to `CC[C@@H]([C@H](C)O)n1ncn(-c2ccc(N3CCN(c4ccc(OC[C@@H]5CO[C@@](Cn6cncn6)(c6ccc(F)cc6F)C5)cc4)CC3)cc2)c1=O` [POSACONAZOLE], the MIC worked out at 1 µg/mL (≈ 1.43 µM) against Rhizopus arrhizus [1], 1 µg/mL (≈ 1.43 µM) with Rhizopus arrhizus [2] and 0.25 µg/mL (≈ 0.357 µM) against Lichtheimia corymbifera [3]. The Activity amounted to 62.5% in the test on Lichtheimia corymbifera [15]; 100% with Rhizopus arrhizus [16]; 12.5% with Lichtheimia corymbifera [17]; 100% in the test on Rhizopus arrhizus [18]; 100% in the test on Lichtheimia corymbifera [19]; 100% in the test on Rhizopus arrhizus [20]. The Activity is recorded as 75% in the test with Lichtheimia corymbifera [21] and 100% in the test on Rhizopus arrhizus [35]. Further, the result in the test on Mus musculus [22], with Mus musculus [23], in the test with Rhizopus arrhizus [28] and in the test with Rhizopus arrhizus [32] was inactive. Also, the outcome in the test on Mus musculus [24], in the test with Mus musculus [25], in the test on Mus musculus [26], in the test with Rhizopus arrhizus [27], in the test on Lichtheimia corymbifera [29] and with Lichtheimia corymbifera [30] was Active. The outcome in the test on Rhizopus arrhizus [31], with Lichtheimia corymbifera [33] and with Lichtheimia corymbifera [34] was Active.
